Experiment [1] concerns the target T1, Integrin alpha-IIb/beta-3 (Homo sapiens, UniProt P05106+P08514). Description: Inhibition of [125I]fibrinogen binding to human Fibrinogen Receptor. Type of experiment: protein-complex assay.
Target sequence in this assay (P05106 27-788 limits assumed): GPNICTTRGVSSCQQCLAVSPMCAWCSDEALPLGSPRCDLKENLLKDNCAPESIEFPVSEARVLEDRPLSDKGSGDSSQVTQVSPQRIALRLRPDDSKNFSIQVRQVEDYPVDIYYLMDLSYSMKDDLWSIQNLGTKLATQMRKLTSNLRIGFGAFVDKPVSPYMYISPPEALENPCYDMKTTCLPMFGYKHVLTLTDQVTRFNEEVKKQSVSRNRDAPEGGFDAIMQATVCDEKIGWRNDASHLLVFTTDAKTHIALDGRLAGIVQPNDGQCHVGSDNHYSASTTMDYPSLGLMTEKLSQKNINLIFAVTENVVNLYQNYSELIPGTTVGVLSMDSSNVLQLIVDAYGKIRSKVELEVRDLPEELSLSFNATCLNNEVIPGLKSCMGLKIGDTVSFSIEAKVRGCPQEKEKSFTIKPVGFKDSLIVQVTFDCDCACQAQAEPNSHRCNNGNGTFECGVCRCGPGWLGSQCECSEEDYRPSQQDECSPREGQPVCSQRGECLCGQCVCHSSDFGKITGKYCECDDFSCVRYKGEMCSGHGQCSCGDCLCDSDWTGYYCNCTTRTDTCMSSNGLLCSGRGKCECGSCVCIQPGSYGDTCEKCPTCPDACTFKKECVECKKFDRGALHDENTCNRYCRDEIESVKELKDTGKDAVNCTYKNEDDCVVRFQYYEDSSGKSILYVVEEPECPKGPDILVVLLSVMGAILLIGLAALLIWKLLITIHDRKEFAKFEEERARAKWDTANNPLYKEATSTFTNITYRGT
Target sequence in this assay (P08514 32-887 limits assumed): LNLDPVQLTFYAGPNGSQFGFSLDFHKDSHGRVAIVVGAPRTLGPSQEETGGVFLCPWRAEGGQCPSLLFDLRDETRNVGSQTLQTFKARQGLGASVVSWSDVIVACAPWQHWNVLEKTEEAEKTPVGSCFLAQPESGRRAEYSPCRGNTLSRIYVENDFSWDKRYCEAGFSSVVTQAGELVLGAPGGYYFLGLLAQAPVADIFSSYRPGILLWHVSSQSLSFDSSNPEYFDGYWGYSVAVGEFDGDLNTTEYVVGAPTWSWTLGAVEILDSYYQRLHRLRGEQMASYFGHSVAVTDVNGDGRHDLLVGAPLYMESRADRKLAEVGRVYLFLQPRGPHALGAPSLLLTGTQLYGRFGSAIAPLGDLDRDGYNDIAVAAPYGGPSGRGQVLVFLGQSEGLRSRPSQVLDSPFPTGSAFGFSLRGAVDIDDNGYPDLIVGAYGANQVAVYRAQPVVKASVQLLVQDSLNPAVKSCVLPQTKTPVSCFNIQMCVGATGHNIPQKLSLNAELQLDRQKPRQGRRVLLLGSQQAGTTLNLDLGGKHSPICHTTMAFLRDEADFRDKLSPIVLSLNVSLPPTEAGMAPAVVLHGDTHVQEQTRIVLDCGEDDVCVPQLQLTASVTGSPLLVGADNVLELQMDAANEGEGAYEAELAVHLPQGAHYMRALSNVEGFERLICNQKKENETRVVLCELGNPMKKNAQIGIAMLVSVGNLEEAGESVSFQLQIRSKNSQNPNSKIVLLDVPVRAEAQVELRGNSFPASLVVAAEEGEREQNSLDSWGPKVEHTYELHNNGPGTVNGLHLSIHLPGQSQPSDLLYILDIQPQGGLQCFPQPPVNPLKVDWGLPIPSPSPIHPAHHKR
Target sequence in this assay (P08514 891-1039 limits assumed): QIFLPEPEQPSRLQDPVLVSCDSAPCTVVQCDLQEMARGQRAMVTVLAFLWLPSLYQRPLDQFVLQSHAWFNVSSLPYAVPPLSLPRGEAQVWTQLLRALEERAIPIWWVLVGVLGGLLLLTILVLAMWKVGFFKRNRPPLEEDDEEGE
Experiment [2] in a line: In vitro inhibition of thrombin-induced platelet aggregation. Type of experiment: functional. Conditions: Homo sapiens.
The target of experiment [3] is T1, Integrin alpha-IIb/beta-3. Description: Inhibition of thrombin-induced platelet aggregation at 50 uM. Type of experiment: functional.
Experiment [4] deals with T1, Integrin alpha-IIb/beta-3. Nature of the experiment: Inhibition of [125I]fibrinogen binding to human Fibrinogen Receptor at 50 uM. In kind it is protein-complex assay. The procedure, abridged: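 Human PRP with aspirin (50 μM, 37 °C, 20 min), pH 6.5, PGE1 0.9 μM; platelets gel-filtered, 1×10^8 per tube, thrombin-activated 2 min at room temperature, then hirudin. Compound plus [125I]fibrinogen (0.1 μM final) 10 min room temperature; platelets spun through silicone oil and pellet counted. Nonspecific binding with 4 mg/mL unlabeled fibrinogen; triplicates; % inhibition of specific binding vs fibrinogen alone.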

Our source for the IC50 and inhibition values is ChEMBL document CHEMBL1128342, “Novel thiazole-based heterocycles as selective inhibitors of fibrinogen-mediated platelet aggregation” (J Med Chem, 1995).

Molecules are shown by their SMILES.

Regarding `O=C(NCCCN1CCCCC1)c1cnn(-c2nc(-c3cccc(C(F)(F)F)c3)cs2)c1C(F)(F)F`, the results for the 50% inhibitory concentration (IC50) in experiment [1] and in experiment [2] were 30 µM and 10.9 µM, respectively. For `CCN(CC)CCCNC(=O)c1cnn(-c2nc(-c3cccc(C(F)(F)F)c3)c(C(=O)O)s2)c1C(F)(F)F`, in experiment [3], the inhibition (usually the share of the control response that was lost under treatment) turned out to be 30%.

For the compound `CC(=O)Oc1ccccc1C(=O)O` [ASPIRIN], the half-maximal inhibitory concentration (IC50) (usually the point on the concentration scale where inhibition reaches its midpoint) in experiment [2] is above 100 µM.

As for `CCN(CC)CCCNC(=O)c1cnn(-c2nc(-c3ccc(C(F)(F)F)cc3)cs2)c1C(F)(F)F`, the concentration for half-maximal inhibition (IC50) worked out at 40 µM in experiment [1] and 9.1 µM in experiment [2].

`NCCCCNC(=O)c1cnn(-c2nc(-c3cccc(C(F)(F)F)c3)cs2)c1C(F)(F)F`: the IC50 in experiment [1] is 18.3 µM; in experiment [2], 4.8 µM.

As for `N=C(N)CCCNC(=O)c1cnn(-c2nc(-c3cccc(C(F)(F)F)c3)cs2)c1C(F)(F)F`, the IC50 in experiment [1] was 23 µM; in experiment [2], 13 µM. For the compound `O=C(NCCCNc1ccccc1)c1cnn(-c2nc(-c3cccc(C(F)(F)F)c3)cs2)c1C(F)(F)F`, the figures for the inhibition in experiment [4] and in experiment [3] were 0% and 18%, respectively. In the case of `COc1ccc(CCNC(=O)C(CC(=O)O)NC(=O)CCCCCCCN=C(N)N)cc1` (centres undefined), the IC50 in experiment [1] is 9 µM; in experiment [2], 7.9 µM. On to `CCN(CC)CCCNC(=O)c1cnn(-c2nc(-c3ccccc3)cs2)c1C(F)(F)F`, for which the half-maximal inhibitory concentration (IC50) is 50 µM in experiment [1] and 30 µM in experiment [2].

As for `CCN(CC)CCCCCCCNC(=O)c1cnn(-c2nc(-c3cccc(C(F)(F)F)c3)cs2)c1C(F)(F)F`, the inhibition in experiment [4] was found to be 0%; in experiment [3], 35%. For the compound `O=C(NCCCN1CCCC1=O)c1cnn(-c2nc(-c3cccc(C(F)(F)F)c3)cs2)c1C(F)(F)F`, the inhibition in experiment [4] and in experiment [3] was 0% each time.

Take `N=C(N)NCCCNC(=O)c1cnn(-c2nc(-c3cccc(C(F)(F)F)c3)cs2)c1C(F)(F)F`: the half-inhibitory concentration (IC50) in experiment [1] was found to be 17.5 µM; in experiment [2], 11.8 µM. On the same counts, the results for `CCN(CC)CCCNC(=O)c1cnn(-c2nc(-c3ccc(C)cc3)cs2)c1C(F)(F)F` are 70 µM and 8.2 µM. On the same counts, the results for `CCCNCCCNC(=O)c1cnn(-c2nc(-c3cccc(C(F)(F)F)c3)cs2)c1C(F)(F)F` are 10 µM and 14.3 µM. Regarding `NCCNC(=O)c1cnn(-c2nc(-c3cccc(C(F)(F)F)c3)cs2)c1C(F)(F)F`, the inhibition in experiment [4] stood at 44%.

As for `CCN(CC)CCCNC(=O)c1cnn(-c2nc(-c3cccc(C)c3)cs2)c1C(F)(F)F`, the half-inhibitory concentration (IC50) in experiment [1] is 50 µM; in experiment [2], 25 µM.

In turn, `N=C(N)NCCC[C@H](N)C(=O)NCC(=O)N[C@@H](CC(=O)O)C(=O)N[C@@H](CO)C(=O)O` yielded a half-inhibitory concentration (IC50) in experiment [2] of 30 µM. Take `CC(C)NCCCNC(=O)c1cnn(-c2nc(-c3cccc(C(F)(F)F)c3)cs2)c1C(F)(F)F`: the IC50 in experiment [1] stood at 11.2 µM; in experiment [2], 6.7 µM. On to `O=C(NCCCNC1CCCCC1)c1cnn(-c2nc(-c3cccc(C(F)(F)F)c3)cs2)c1C(F)(F)F`, for which the results for the IC50 in experiment [1] and in experiment [2] were 25 µM and 6.1 µM, respectively.

In turn, `CCN(CC)CCCNC(=O)c1cnn(-c2nc(-c3cccc(C(F)(F)F)c3)cs2)c1C(F)(F)F` gave an IC50 in experiment [1] of 4.1 µM. With `NCCCNC(=O)c1cnn(-c2nc(-c3cccc(C(F)(F)F)c3)cs2)c1C(F)(F)F`, the values for the 50% inhibitory concentration (IC50) in experiment [1] and in experiment [2] were 12.3 µM and 14 µM, respectively. The corresponding values for `CN(C)/C=N/CCCNC(=O)c1cnn(-c2nc(-c3cccc(C(F)(F)F)c3)cs2)c1C(F)(F)F` are 15.6 µM and 13.7 µM. As for `NCCCCCNC(=O)c1cnn(-c2nc(-c3cccc(C(F)(F)F)c3)cs2)c1C(F)(F)F`, in experiment [4], the inhibition was 61%. This compound also registered a half-maximal inhibitory concentration (IC50) in experiment [2] of 11.5 µM. In the case of `CCN(CC)CCCNC(=O)c1cnn(-c2nc(-c3cccc(C(F)(F)F)c3)c(Br)s2)c1C(F)(F)F`, the concentration for half-maximal inhibition (IC50) in experiment [1] came to 1.3 µM; in experiment [2], 2.7 µM. The corresponding values for `CCN(CC)CCCNC(=O)c1cnn(-c2nc(-c3ccc(Cl)cc3)cs2)c1C(F)(F)F` are 45 µM and 6.8 µM. `CCN(CC)CCCNC(=O)c1cnn(-c2nc(-c3ccc(OC)cc3)cs2)c1C(F)(F)F` came in with an inhibition in experiment [4] of 57%. In experiment [2], this compound yielded an IC50 of 12.5 µM. Take `O=C(NCCCn1ccnc1)c1cnn(-c2nc(-c3cccc(C(F)(F)F)c3)cs2)c1C(F)(F)F`: the inhibition turned out to be 0% in experiment [4] and 33% in experiment [3].
